Laboratory results reported in PMC6287896 (Anti-Cancer Drugs, 2018).

What was measured:
Tissue levels = assay type: in vivo; settings: mouse heart, liver, kidney, brain; up to 24 h; i.v. and oral
In short: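 After intravenous or oral dosing, liver, kidney, heart and brain were collected at sacrifice. Tissue was homogenised in ice-cold 0.1% acetic acid (10 ml/g) and centrifuged. Acetonitrile/methanol was added to the supernatant, followed by vortexing, centrifugation, evaporation and reconstitution in 0.1% acetic acid. Samples were quantified by LC–MS/MS (SRM 240.100→110.054) against spiked blank-tissue calibrants.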

[1] = Plasma pharmacokinetics and bioavailability after intravenous and oral dosing; assay type: in vivo; settings: mouse, other: oral gavage and intravenous bolus
In short: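 Mice were dosed by intravenous bolus or oral gavage, with plasma sampled over 24 h and one sacrifice per time point. Plasma was protein-precipitated with acetonitrile/methanol, evaporated and reconstituted in 0.1% acetic acid. Quantitation was by C18 UHPLC–tandem MS with heated ESI and positive-mode SRM (240.100→110.054), against spiked mouse plasma calibrants. Half-life was taken from concentration–time profiles.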

Plasma stability = assay type: in vitro ADME; settings: over 2 h
In short: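 Human plasma was spiked with test compound and incubated separately at 25 and 37°C. Drug levels were measured over 120 min.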

DU-145 cells = experiment: WST-1 assay for cell viability and cytotoxicity; assay type: cell-based, human; settings: 23.4 mmol/l, 4 day incubation, read up to 8 h, P≤0.01
[2] = Acute toxicity, oral up and down procedure; assay type: in vivo, mouse; settings: 2000 mg/kg, monitored 48 h, repeated twice on other animals
PC-3 cells = experiment: WST-1 assay for cell viability and cytotoxicity; assay type: cell-based, human; settings: 23.4 mmol/l, 4 day incubation, read up to 8 h, P≤0.01
[3] = tested on: DU-145 prostate carcinoma cells; experiment: DU-145 xenografts in athymic nude mice; assay type: in vivo, mouse; settings: 30 days
[4] = Dose-response: serum markers of organ function; assay type: in vivo, mouse
In short: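 Mice were dosed intravenously with vehicle or 50, 100 or 200 mg/kg test compound (six per group). They were euthanised by CO2 with cervical dislocation at 6 or 18 h, and blood and tissue were collected. Serum AST, GGT, CRP and troponin I were measured by colorimetric assays to assess liver, kidney and heart function. Tissues were examined for gross pathology.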

[5] = intravenous 50, 100 or 200 mg/kg, 6 or 18 h

## C[C@@H]1C[C@@H](n2cnc(C(N)=O)c2N)[C@H](O)[C@H]1O [ICA-1s, 5-amino-1-((1R,2S,3S,4R)-2,3-dihydroxy-4-methylcyclopentyl)-1H-imidazole-4-carboxamide]
Tissue levels
  accumulation in major organs (tissue levels): did not appear to indicate accumulation
[1]
  half-life: 342 min
Plasma stability; 25°C (ambient)
  stability in human plasma: stable
Plasma stability; 37°C
  stability in human plasma: stable
DU-145 cells
  in-vitro cytotoxicity (WST-1, absorbance at 450 nm): significant cytotoxicity
[2]
  acute toxicity outcome at highest dose of the UDP: survived with no observable adverse reaction
PC-3 cells
  in-vitro cytotoxicity (WST-1, absorbance at 450 nm): significant cytotoxicity
[3]; 100 mg/kg subcutaneous daily, untreated 156.4 mm^2
  average tumor size of treated xenografts: 76.8 mm^2
[3]; DU-145 xenografts, treated vs untreated
  tumor growth rate relative to untreated tumors: almost half the rate
[4]; intravenous 200 mg/kg, 6 h after treatment, P=0.033
  serum CRP versus control: significant rise
[4]; [5]
  serum AST versus control: no significant difference
  serum GGT versus control: no significant difference
  serum troponin I versus control: no significant difference
[4]; intravenous 50, 100 or 200 mg/kg, 6 or 18 h, other than 200 mg/kg at 6 h
  serum CRP versus control, all other readings: no significant difference
